# UCH37 inh: blocks the human deubiquitinase UCH37. inhibition, % (no concentration beside the values). hit rate 0.33% among 330,000. purified proteasome/UCH37, Ub-AMC cleavage fluorescence;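 active = mean inhibition over replicate wells above about 20%, limit read from the data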;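 also: 0% = compound-free wells with enzyme and 100% = wells lacking proteasome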
# Target sequence (Q9Y5K5 whole entry, looked up): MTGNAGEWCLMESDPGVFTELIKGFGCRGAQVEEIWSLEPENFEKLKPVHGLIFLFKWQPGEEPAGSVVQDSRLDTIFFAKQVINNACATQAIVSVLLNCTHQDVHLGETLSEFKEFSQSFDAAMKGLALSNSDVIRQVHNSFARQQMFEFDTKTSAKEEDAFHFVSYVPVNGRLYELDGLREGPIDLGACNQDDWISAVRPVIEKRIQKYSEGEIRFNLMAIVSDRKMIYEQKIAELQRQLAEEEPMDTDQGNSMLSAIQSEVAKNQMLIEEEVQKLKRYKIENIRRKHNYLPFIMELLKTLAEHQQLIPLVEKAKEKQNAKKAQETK
#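 Material: Human UCH37 enzyme supplied as purified proteasome complex | Schedule: 30 min compound-proteasome preincubation then 25 min substrate reaction, room temperature | Detection: AMC fluorescence from Ub-AMC cleavage, excitation 355 nm, emission 460 nm | Benchmarks: Wells without proteasome as full block, compound-free enzyme plus substrate as uninhibited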
# CHOP inh: inhibitors of CHOP induction in ER stress response. CHO-K1 CHOP-promoter luciferase, tunicamycin-induced, 15-18 h. inhibition, % at 10 µM. hit rate 3.8% among 220,000;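 active = compounds that reduced the stress-induced luciferase reporter signal by more than about 70% of percent inhibition, limit read from the data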;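 also: 0% = tunicamycin plus vehicle and 100% = wells without tunicamycin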
# XBP1 UPR activ: activators of adaptive arm of unfolded protein response (XBP1) | CHO-XBP1 luciferase reporter, IRE1-XBP1 UPR activation, luminescence; percent of tunicamycin response, DMSO as zero | activation, % at 20 µM | hit rate 0.33% among 330,000;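 active = versus positive control, 20 µM dose yields 30% or more activation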;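 also: 100% = tunicamycin at 10 µg/mL and 0% = DMSO only wells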
#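 Assay system: CHO-XBP1 luciferase reporter cells; Schedule: 6 h treatment, 37 °C; Detection: glow luminescence from Steady-Glo reagent; Benchmarks: high control tunicamycin 10 µg/mL final, low control DMSO vehicle only.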
# CHOP UPR activ: apoptotic UPR (CHOP) activation; activation, % at 10 µM; CHO-CHOP luciferase reporter, luminescence; percent of tunicamycin response over DMSO baseline; hit rate 0.34% among 330,000; AID 449763;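 active = at 10 µM dose, activation of 40% or more, normalized to positive control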;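 also: 100% = tunicamycin at 10 µg/mL and 0% = DMSO alone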
#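 assay system = CHO CHOP reporter cells | amount = 500 CHO-CHOP cells per well | buffer or medium = F12 with 10% FBS | incubation = 16-18 h cell attachment, then 6 h compound exposure, 37 °C | detection = luminescence read with Steady-Glo | read-out = percent activation relative to tunicamycin control | controls = tunicamycin high control, DMSO low control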
# Fh CTSL1 inh: blocks F. hepatica cathepsin L1 in PFM18AAP counter-screen; inhibition, % at 5.96 µM; hit rate 0.49% among 300,000; recombinant F. hepatica cathepsin L1, Z-Leu-Arg-MCA fluorescence;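 active = inhibition above the mean of all tested compounds plus 3 SD, set per screening campaign, cut at about 17% in these data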;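 also: 0% = plate median of test compound wells and 100% = 1 µM Z-Phe-Ala-diazomethylketone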
# XBP1 UPR conf: adaptive UPR (XBP1) activation, confirmed; shares compounds with XBP1 UPR activ; AID 485299; hit rate 63% among 1,000; CHO-XBP1 IRE1-XBP1 luciferase reporter, luminescence; activation, % at 20 µM;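 active = reporter signal at least 30% of the positive control's activation in two or more of four replicate wells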;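 also: plate controls were DMSO negative control for no effect and tunicamycin 10 µg/mL positive control for full effect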
# UCH37 confirm: confirmation of human UCH37 deubiquitinating enzyme inhibitors. shares compounds with UCH37 inh. Proteasome-bound UCH37, Ub-AMC cleavage fluorescence. inhibition, % at 20 µM. hit rate 27% among 480. AID 624100;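 active = average inhibition over replicates above about 50%, so the earlier screening hit is confirmed, limit read from the data; inactive = the rest, counted as false positives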;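 also: based on cleavage rate fitted by regression over a 30 min kinetic read; 0% = proteasome plus Ub-AMC and 100% = Ub-AMC without proteasome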
# * hit, by the source's call; . = no result shown. This excerpt belongs to a sample that is enriched for hits.
SMILES,UCH37 inh,CHOP inh,XBP1 UPR activ,CHOP UPR activ,Fh CTSL1 inh,XBP1 UPR conf,others
O=C(COc1ccccc1)NN=Cc1ccc(O[C@@H]2O[C@H](CO)[C@@H](O)[C@H](O)[C@H]2O)cc1,-0.1,.,.,.,.,.,
O=C(NN=C/C=C/c1ccccc1)c1cccc(Br)c1,3.4,.,.,.,.,.,
CCOC(=O)C1=C(C)N=C2c3ccccc3C(=O)C2C1c1ccc(C)cc1 (stereo unspecified),6.5,73.9*,32.2*,2.4,-1.5,28.2*,
COc1cc(/C=N/Nc2nc(Nc3ccc(C)cc3)nc(-n3nc(C)cc3C)n2)cc(OC)c1OC,.,22.0,50.5*,13.7,-0.1,68.9*,
CC(=O)NC(c1ccco1)c1ccc2cccnc2c1O (stereo unspecified),3.0,.,32.0*,-2.5,-3.1,-0.7,
COc1cc(CNCCO)cc(Cl)c1OCc1ccc(Cl)cc1Cl,8.7,95.2*,62.6*,2.3,0.0,133.6*,
COc1cccc(-c2sc3ccccc3c2-c2ccc(OCCN(C)C)cc2)c1,.,.,36.9*,2.7,.,53.5*,
Cc1ccc(S(=O)(=O)NN=Cc2ccc(C(=O)O)cc2)cc1,2.2,.,.,.,.,.,
Cc1[nH][nH]c(=O)c1C(c1ccc(-c2ccc(Cl)cc2Cl)o1)c1c(C)[nH][nH]c1=O,.,-30.1,.,.,.,.,
CCc1sc2nc(SCC(=O)Nc3cc(C)on3)n(-c3cccc(OC)c3)c(=O)c2c1C,-5.8,88.7*,40.1*,19.3,0.1,80.8*,
Cn1nc(C(F)(F)F)c(/C=N/OC(=O)c2ccccc2Cl)c1SCc1ccccc1Cl,.,34.8,89.4*,26.0,2.8,97.8*,
CCCCC(=O)Nc1nn(CC)c2nc3c(C)cccc3cc12,-67.4,.,-4.0,0.2,-0.2,.,
CC(=O)Nc1sc(NN=Cc2ccccc2F)nc1-c1cccs1,-62.8,.,.,.,.,.,
Cc1ccc(NCC(=O)NN=Cc2cccc(Oc3ccccc3)c2)cc1,-0.9,.,.,.,.,.,
O=C1c2ccccc2C(=O)N1CCCOCc1c[nH]c(=O)[nH]c1=O,0.4,-28.7,31.7*,-1.2,3.4,0.1,
CCCCCCCCCCCCCCCC[n+]1ccccc1,79.2*,.,.,.,.,.,UCH37 confirm=97.4*
COc1ccc(Nc2nc(N)c([N+](=O)[O-])c(NC3CCCCC3)n2)cc1,8.0,.,52.9*,1.4,2.2,34.5*,
COc1ccc(N(C(=O)Cn2nnc(-c3ccccc3F)n2)C(C(=O)NCC2CCCO2)c2ccc(Cl)cc2)cc1 (stereo unspecified),0.3,-19.9,41.5*,4.5,0.4,3.1,
COc1cc(C=NNC(=O)c2cc(C)n(-c3ccc(F)cc3)c2C)cc(OC)c1O,-3.6,.,.,.,.,.,
Cc1ccc(NC2=CC(=O)C(=O)c3ccccc32)cc1,46.5*,12.2,17.1,44.7*,14.7,.,UCH37 confirm=54.8*
CCCN1CCC(=NNc2ccc(S(=O)(=O)N3CCOCC3)cc2[N+](=O)[O-])CC1,43.6*,-14.9,1.5,-1.3,6.4,.,UCH37 confirm=-0.3
CCCCCC1CC1C(=O)NN=Cc1ccc(N(C)C)cc1 (stereo unspecified),-30.3,.,.,.,.,.,
Cc1ccc(-c2cc(C(F)F)n3ncc(C(=O)N4CCc5ccccc54)c3n2)cc1,-0.4,6.2,47.0*,0.4,-0.8,125.7*,
CN(C)c1ccc(/C=N/NC(=O)c2nnn(-c3nonc3N)c2CN2CCCCCC2)cc1,.,.,59.1*,24.2,-0.7,20.4,
COc1ccc(OCC(=O)NN=Cc2cccc3cccnc23)cc1,7.2,.,.,.,.,.,
SMILES,UCH37 inh,CHOP inh,XBP1 UPR activ,CHOP UPR activ,Fh CTSL1 inh,XBP1 UPR conf,others
O=[N+]([O-])c1cccc(-c2ccc(C=NNc3nc(N4CCCCC4)nc(N4CCCCC4)n3)o2)c1,7.8,.,.,.,.,.,
O=Cc1cc2ccccc2nc1SCc1ccc(Cl)c(Cl)c1,5.2,-8.3,33.5*,4.4,-3.9,38.6*,
O=C1C2C3CCCC3=C3CCCC3C2C(=O)N1c1ccc(Cl)cc1 (stereo unspecified),63.1*,.,4.5,0.6,6.0,.,UCH37 confirm=75.0*
COc1ccc(C=NNC(=O)c2ccc(Cl)cc2)cc1Cn1cc(Cl)cn1,0.6,.,.,.,.,.,
CC1=Nc2ccccc2/C1=C\c1sc(Nc2ccc(C)cc2)nc1O,.,-33.3,33.4*,3.6,6.2,40.2*,
COc1ccc(OC)c(C=NNC(=S)NCCc2ccccc2)c1,-48.1,.,.,.,.,.,
c1ccc(C(c2c[nH]c3ccccc23)c2c[nH]c3ccccc23)nc1,4.7,56.9,-1.6,1.3,-0.1,.,
CCOC(=O)c1c(C)oc2c1C(=O)c1ccccc1C2=O,27.8*,41.7,1.9,2.0,12.8,.,UCH37 confirm=29.0
CSc1ccc(C2c3[nH]c4ccccc4c3CCN2C(=O)c2cc(C)n(C)n2)cc1 (stereo unspecified),.,19.1,14.4,3.1,-1.3,.,
Cc1ccc2nc(N/N=C\c3ccc([N+](=O)[O-])o3)nc(-c3ccccc3)c2c1,.,49.5,3.6,8.2,1.7,.,
Cc1cc(C)c2c(c1)/C(=N\N=c1\sc3ccccc3n1C)C(=O)N2,.,68.8,30.5*,17.6,-0.5,28.1,
CCCCNc1c(-c2ccc(SC(C)CC)cc2)nc2cnccn12 (stereo unspecified),-126.3,.,56.6*,4.3,.,50.0*,
Cc1ccc(S(=O)(=O)NN=Cc2cccc3nccnc23)cc1,4.9,.,.,.,.,.,
CC1CCN(Cc2c(C(=O)N/N=C/c3ccc(C(C)C)cc3)nnn2-c2nonc2N)CC1,.,.,35.8*,2.5,5.5,74.3*,
O=C1CC(c2ccc(O)c(O)c2)Oc2c1ccc(O)c2O (stereo unspecified),4.9,-17.9,1.1,2.6,-0.5,.,
Cc1ccc(NC(=O)c2cc(S(=O)(=O)N(C)C)ccc2N2CCCC2)cc1S(=O)(=O)N(C)C,-0.1,.,53.0*,10.7,-0.8,67.1*,
COc1ccc2oc(-c3ccc(NC(=O)c4ccc(N5CCOCC5)c([N+](=O)[O-])c4)cc3)nc2c1,.,2.4,63.6*,3.4,1.8,22.8,
C#CCOCCOCCOCCNc1nc(N2CCN(C(=O)CCCCCCCCCCNC(=O)[C@H](CCCCN)n3cc(C[C@@H](C)CC)nn3)CC2)nc(N2CCN(C(=O)CCCCCCCCCCNC(=O)[C@@H]([C@H](C)O)n3cc(C)nn3)CC2)n1,4.0,.,40.4*,28.8,0.5,1.1,
O=[N+]([O-])c1ccc(C2=Nc3cc(Cl)ccc3OC2)cc1,-0.6,-27.5,5.0,1.3,4.1,.,
C=CCNC(=S)N=c1scc(C)n1C,6.6,.,.,.,.,.,
CCN1CCN(C(=O)/C=C/c2ccc(C)o2)CC1,5.5,-11.6,1.2,1.3,-2.2,.,
COc1ccc(C(=O)N/N=C/c2ccccc2OC(=O)c2ccccc2)cc1,.,.,51.2*,1.7,4.1,29.8,
